CHO parental Ca: ATP-evoked calcium signal inhibitors, parental CHO, primary screen, counter-screen for OX1R antagonist project, cell-based, fluorescence, Fluo-8 calcium dye. parental CHO-K1, ATP-induced calcium, Fluo-8 fluorescence. actives 0.63% (n = 330,000). AID 463079, 2010. inhibition, % at 5.6 µM;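 active means inhibition above that plate's mean sample inhibition plus 3 SD, cut at about 26% in these data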;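 further: 0% = ATP-challenged DMSO wells and 100% = DMSO wells without ATP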
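Test system: untransfected parental CHO cell line; also added: ATP stimulus; dosing: 5.6 µM, single dose; signal: calcium-sensitive Fluo-8 fluorescence; measure: percent inhibition of ATP-evoked calcium rise, normalized to controls; benchmarks: low control ATP plus DMSO, high control DMSO only; replication: one well per compound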
TAAR1 agonist: human TAAR1 agonists, primary screen, Fluo-8 calcium fluorescence, CHO RD-HGA16 cells; actives 0.99% (n = 360,000); AID 624467, 2012; vehicle wells 0%, saturating PEA agonist 100%; activation, % at 3 µM; Trace amine-associated receptor 1 (Homo sapiens), Q96RJ0;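 active means activation above the mean activation of all test compounds in the run plus 3 SD, cut at about 38% in these data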
Target sequence (Q96RJ0 whole entry, looked up): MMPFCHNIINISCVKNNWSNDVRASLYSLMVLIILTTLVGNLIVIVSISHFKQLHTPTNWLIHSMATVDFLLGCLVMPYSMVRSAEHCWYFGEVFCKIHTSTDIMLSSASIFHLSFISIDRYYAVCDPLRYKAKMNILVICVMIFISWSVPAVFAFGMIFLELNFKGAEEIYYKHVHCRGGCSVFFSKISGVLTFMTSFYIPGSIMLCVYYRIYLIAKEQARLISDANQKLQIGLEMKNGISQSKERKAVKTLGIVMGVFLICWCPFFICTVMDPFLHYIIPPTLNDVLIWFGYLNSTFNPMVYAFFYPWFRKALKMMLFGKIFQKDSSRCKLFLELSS
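System: CHO-derived RD-HGA16 cells with stable Gα16 and human TAAR1. Times: 17-24 h plating, Fluo-8 75 min 37 °C, 30 min RT. Measured by: calcium-sensitive Fluo-8 signal, excitation 470-495, emission 515-575 nm. Read-out basis: % activation relative to PEA EC100 response. Control set: DMSO and PEA EC100. Repeats: no replicates (n 1).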
OX1R antag-1: antagonists of human orexin 1 receptor (OX1R); Orexin/Hypocretin receptor type 1 (Homo sapiens), O43613; OX1R-expressing cells, FRET antagonist read-out; inhibition, % at 6.6 µM; actives 1.8% (n = 330,000); AID 485270, 2010; in the data active means inhibition mostly above about 38%, no sharp cut-off; inactive means mostly below about 40%;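 further: 0% = agonist challenge alone and 100% = reference antagonist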
TAAR1 antagonist: human TAAR1 antagonists, primary screen, Fluo-8 calcium fluorescence, CHO RD-HGA16 cells; Trace amine-associated receptor 1 (Homo sapiens), Q96RJ0; actives 1.5% (n = 360,000); inhibition, % at 3 µM; antagonist;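 active means inhibition above a per-plate cutoff, the mean inhibition of test compounds on that plate plus 3 SD, cut at about 49% in these data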;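 further: 0% = DMSO plus EC80 beta-PEA response and 100% = DMSO alone without agonist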
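Assay system: RD-HGA16 CHO cells with stable hTAAR1 and Gα16 / Reagent: EC80 β-phenethylamine stimulus / Doses: 3 µM, single point / Timing: dye loading 75 min at 37 °C, then 30 min room temperature / Measured by: Fluo-8 intracellular calcium dye fluorescence, real-time kinetic reads / Controls: vehicle wells and EC80 agonist wells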
GalR3 antagonist: GalR3 antagonists in HEK293 cells, primary screen, cell-based, fluorescence readout; Galanin receptor type 3 (Homo sapiens), O60755; HEK293 GalR3-CNG cAMP membrane potential fluorescence; galR3 body fused to GalR1 C-terminus; inhibition, % at 3 µM; actives 0.44% (n = 360,000); AID 651719, 2012;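 active means inhibition above the screen-wide average plus 3 SD, cut at about 13% in these data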;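 further: forskolin and galanin both at EC90 stimulate the cells; cAMP rise reported by CNG channel membrane potential dye signal; 0% = forskolin plus galanin with DMSO and 100% = forskolin alone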
Target sequence (O60755 1-299 limits assumed): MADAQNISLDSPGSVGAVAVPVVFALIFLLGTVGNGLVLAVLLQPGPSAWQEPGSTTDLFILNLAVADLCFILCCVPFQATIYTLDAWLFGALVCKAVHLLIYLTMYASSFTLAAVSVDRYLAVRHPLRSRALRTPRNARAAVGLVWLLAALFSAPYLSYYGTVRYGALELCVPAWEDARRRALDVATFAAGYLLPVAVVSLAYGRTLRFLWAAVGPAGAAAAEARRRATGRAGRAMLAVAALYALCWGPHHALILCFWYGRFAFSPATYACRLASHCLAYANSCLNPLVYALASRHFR
OX1R antag-2: OX1R (HCRTR1) antagonists, primary screen, fluorescence, CHO/OX1R cells, Fluo-8 calcium, orexin A | Fluo-8 calcium fluorescence | AID 434989, 2010 | actives 0.43% (n = 330,000) | inhibition, % at 5 µM;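 active means inhibition above its plate's threshold, mean inhibition of all tested compounds on the plate plus 3 SD, cut at about 37% in these data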;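 further: 0% = orexin A challenge wells and 100% = SB-334867-A antagonist wells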
Active calls of the source: *; . = no result given. Most compounds without a hit are left out; they make up all but 4.3% or so of the library.

SMILES | CHO parental Ca | TAAR1 agonist | OX1R antag-1 | TAAR1 antagonist | GalR3 antagonist | OX1R antag-2
CCn1c(SCC(=O)Nc2nc(-c3ccc(C)cc3)cs2)nnc1-c1ccccc1O | 32.9* | 6.8 | 55.8 | 35.2 | -1.3 | 35.9
CCOC(=O)c1ccccc1OCc1cc(/C=N/NC(=O)c2cccnc2)ccc1OC | -8.4 | 16.7 | 22.9 | 81.4* | -0.7 | -19.9
CS(=O)(=O)c1ccc(Nc2nc(C(N)Cc3ccc(C(F)(F)F)cc3)cs2)cc1 (stereo not drawn) | . | 17.3 | . | 31.9 | -8.1 | .
CCOc1ccc(C(=O)C[n+]2cccc3cc(C)ccc32)cc1 | -9.5 | 1.0 | 47.2* | -2.8 | -8.6 | 1.1
CCCCNC(=O)Cn1c(=O)c2c(ncn2CCC(C)C)n(Cc2ccccc2)c1=O | -26.4 | -4.7 | 9.2 | -4.9 | -10.3 | -28.4
O=[N+]([O-])c1ccc(N2CCN(c3ccc([N+](=O)[O-])cc3CO)CC2)c(CO)c1 | 32.2 | 12.2 | 16.4 | 52.8* | -14.0 | 14.1
CCOC(=O)c1ccc2[nH]c3c(c2c1)CCCC3O (stereo not drawn) | -3.8 | 10.8 | 18.3 | 12.5 | -6.5 | -9.9
OC1(c2ccc(F)cc2)CSC(=Nc2cccnc2)N1Cc1ccco1 (stereo not drawn) | -2.6 | 2.2 | 60.7 | 18.5 | -14.8 | 1.6
COc1ccc(-c2csc(C(O)c3ccc(F)cc3)n2)cc1 (stereo not drawn) | . | 61.7* | . | 78.4* | -4.8 | .
COc1ccc(-c2nn(-c3ccccc3)cc2C(=O)N2CCN(S(=O)(=O)c3cccc(F)c3)CC2)cc1 | -19.6 | 1.7 | 5.4 | 29.1 | -4.4 | -19.2
Cc1ccc(S(=O)(=O)NCCNS(=O)(=O)c2ccccc2Br)cc1 | -6.7 | 4.0 | 10.6 | 12.8 | -4.3 | -9.3
COc1ccc(Nc2ncnc3ccc([N+](=O)[O-])cc23)c(OC)c1 | -4.9 | -0.7 | 66.5* | -4.1 | -1.4 | -8.0
COC(=O)c1sc(-c2ccc(C(C)(C)C)cc2)cc1NC(=O)COCC(=O)O | -4.5 | 8.5 | 11.0 | 49.7* | -3.3 | -0.2
CCOC(=O)C1(C)CCN1C(=O)c1ccc(OC)c(OC)c1 (stereo not drawn) | . | 0.6 | . | -2.5 | -6.6 | .
COc1ccc(C2=C(N)c3ccccc3C2=O)cc1 | 3.5 | . | 44.7* | . | . | -0.5
CCOc1cc(OCC)cc(C(=O)N2CCC[C@@H]2C(=O)N2CCC[C@@H]2C(=O)NCc2ccccc2Cl)c1 | . | 25.5 | . | -8.9 | -3.5 | .
CCOC(=O)c1ccccc1NC(=O)c1cncc(Br)c1 | . | 1.2 | . | 2.3 | -3.5 | .
O=c1cc(-c2ccccc2)c2cc(Cl)c(O)c(CN3CCOCC3)c2o1 | -4.1 | 6.3 | 65.1* | -5.6 | -4.5 | -3.7
COc1ccc(CCCC(=O)NCC(=O)N/N=C/c2cc(Cl)ccc2OC)cc1 | . | 1.2 | . | 5.0 | -5.1 | .
COc1cccc(Nc2nc(C(N)CCc3ccccc3)cs2)n1 (stereo not drawn) | . | 45.0* | . | 22.4 | -1.0 | .
Cc1ccc(C)c(C(O)c2ncc(-c3ccccc3)[nH]2)c1 (stereo not drawn) | . | 5.8 | . | -14.1 | -1.9 | .
Fc1ccccc1-c1nc(NCc2ccco2)c2ccccc2n1 | -14.6 | -0.7 | 46.3 | -6.5 | -4.7 | -30.7
CSc1nc(C)cc(OCCNS(=O)(=O)c2cc(C)ccc2C)n1 | -13.8 | 1.0 | 70.7* | -1.6 | -1.8 | 0.7
CCOC(=O)C(C(=O)OCC)C(C)(C)/C(C)=N\Nc1ccc([N+](=O)[O-])cc1[N+](=O)[O-] | -0.9 | 3.5 | 32.3 | 7.8 | -4.3 | 3.6
Cc1nc2ccc(N=NC3=C(O)CC(C)(C)CC3=O)cc2s1 | -7.5 | 4.0 | 61.6* | -14.9 | -2.5 | 11.1
SMILES | CHO parental Ca | TAAR1 agonist | OX1R antag-1 | TAAR1 antagonist | GalR3 antagonist | OX1R antag-2
O=C(O)c1cccc(NC(CNS(=O)(=O)c2ccc(Cl)cc2)c2ccccc2)c1 (stereo not drawn) | -25.1 | 1.6 | 19.2 | -10.6 | 3.7 | -24.0
COc1ccc(CC(=O)Oc2cc(C)ccc2C)cc1 | -8.1 | 0.5 | 3.4 | 4.1 | -5.5 | -33.2
COc1ccccc1N1CCN(S(=O)(=O)CCNC(=O)c2cccs2)CC1 | . | 2.4 | . | -11.2 | 0.9 | .
O=C(OCC(=O)N1CCC(c2ccccc2)=N1)c1ccc(Cl)s1 | -16.2 | 2.6 | 33.7* | 3.3 | -5.2 | 33.5
Cc1cc(C(=O)NCCc2ccc(Cl)cc2)c2ccccc2n1 | -14.7 | 0.7 | 50.4* | -1.2 | -5.0 | 16.4
CCCCC(=O)Nc1nc2ccc3nc(C)sc3c2s1 | -17.9 | -1.4 | 51.6* | -12.4 | -2.2 | -11.0
Cc1ccccc1CC(=O)Nc1ccc2c(c1)c(=O)n(C)n2-c1ccccc1F | . | 6.4 | . | 20.6 | 1.2 | .
COC(=O)C1=C(C)N(Cc2ccccc2C(F)(F)F)C(=NCc2ccc3c(c2)OCO3)NC1CCc1ccccc1 (stereo not drawn) | . | 16.6 | . | 13.9 | 1.1 | .
COc1ccc(NC(=O)c2cc(C)nn2-c2ccccc2)cc1 | -8.9 | -1.0 | 11.4 | 0.8 | -10.2 | -17.0
CCCCn1c(N)c(N(Cc2ccccc2OC)C(=O)c2ccc([N+](=O)[O-])s2)c(=O)[nH]c1=O | -17.4 | -0.4 | 50.0* | -6.6 | -3.4 | -23.2
CCOc1ccc2[nH]c(C(=O)N/N=C/c3ccccc3OC)cc2c1 | -6.4 | 1.6 | 11.8 | 46.9 | -7.0 | -18.8
COC(=O)c1sc(S(=O)(=O)NC(Cc2ccccc2)C(=O)O)c(C(=O)OC)c1C (stereo not drawn) | -5.1 | 4.4 | 31.7* | -6.7 | -2.8 | 12.7
Cc1cc2oc(=O)cc(CN3CCCCC3)c2cc1Cl | . | -0.9 | . | -5.2 | -3.8 | .
CS(=O)(=O)c1ccc2nc(NC(=O)Nc3ccc(Cl)c(Cl)c3)sc2c1 | -4.2 | 7.1 | 1.9 | 4.3 | 1.7 | 6.0
O=C(COc1ccccc1F)OCC(=O)c1ccc([N+](=O)[O-])cc1 | 0.7 | 0.6 | 31.4* | -6.3 | -4.7 | 9.4
CC(=O)c1cccc(NS(=O)(=O)c2ccc(-c3cnc(C4CC4)o3)cc2)c1 | 50.1* | 3.6 | 35.6 | 17.0 | 3.7 | 12.8
COc1cc(/C=N/NC(=O)c2cccnc2)ccc1OS(=O)(=O)c1ccc(C)cc1 | -12.8 | 11.8 | 11.6 | 30.4 | -6.6 | -22.0
O=C(NCc1ccc2c(c1)OCO2)C(=O)NC1CCCCC1 | 6.3 | 3.8 | 16.2 | -20.6 | -4.3 | 7.7
